What was measured:
Rattus norvegicus = assay: Acute pressor activity in iv dosed Sprague-Dawley rat assessed as duration of arterial systolic blood pressure by 30 mmHg maintenance; assay type: functional, Artery
Method in brief: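 Iv jugular-cannula dosing was used in male normotensive Sprague-Dawley rats (380 ± 20 g), with arterial pressure recorded by carotid cannula and transducer. Six doses over a tenfold range were each given to four animals. Duration is the seconds for which blood pressure was […].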

`CN` [METHYLAMINE] showed a pKa (physchem) of 10.6.

Compound `NCC(O)c1ccc(O)c(O)c1` (racemic) has a Time (Rattus norvegicus) of 32 s and a pKa (physchem) of 9.

Compound `C[C@H](N)Cc1ccc(O)c(O)c1` has a Time (Rattus norvegicus) of 34 s.

For `CNC[C@H](O)c1ccc(O)c(O)c1` [EPINEPHRINE], the Time (Rattus norvegicus) was 12 s and the pKa (physchem) was 9.5.

Compound `CNCCc1ccc(O)c(O)c1` [DEOXIEPINEPHRINE] has a Time (Rattus norvegicus) of 18 s and a pKa (physchem) of 10.5.

For `CNCC(C)c1ccc(O)c(O)c1` (racemic), the Time (Rattus norvegicus) was 28 s and the pKa (physchem) was 10.5.

In the case of `NCCc1ccc(O)c(O)c1` [DOPAMINE], the Time (Rattus norvegicus) is reported as 32 s and the pKa (physchem) is reported as 10.

For `CNCC(OC)c1ccc(O)c(O)c1.Cl` (racemic), the Time (Rattus norvegicus) was 21 s and the pKa (physchem) was 9.5.

With `CNC` [DIMETHYLAMINE] the pKa (physchem) was 10.8.

`NC[C@H](O)c1ccc(O)c(O)c1` [NOREPINEPHRINE] showed a Time (Rattus norvegicus) of 32 s.

With `C[C@@H](N)Cc1ccc(O)c(O)c1` the Time (Rattus norvegicus) was 20 s.

`CC(CN)c1ccc(O)c(O)c1.Cl` (racemic) showed a Time (Rattus norvegicus) of 29 s and a pKa (physchem) of 10.

With `CC(N)Cc1ccc(O)c(O)c1` (racemic) the Time (Rattus norvegicus) was 22 s and the pKa (physchem) was 10.

Source: ChEMBL document CHEMBL3244398, “Oxidative and cardiovascular studies on natural and synthetic catecholamines” (J Med Chem, 1978)
